Measurements from ChEMBL document CHEMBL1687852, “Steroids with aromatic A-rings from the Hainan soft coral Dendronephthya studeri Ridley” (J Nat Prod, 2011).
Activity calls are given as the source filed them. No cut-off for these calls is given here.

Experiments:
Type in all cases: functional, cell-based
[1] = system: Bel-7402; test: Cytotoxicity against human Bel7402 at 20 ug/ml by MTT assay
Outline: (§1)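 Growth of the tumour cell lines was tested with compound at concentrations up to 20 μg/mL. The lines were human lung adenocarcinoma A549, BEL-7402, human promyelocytic leukaemia HL-60 and murine lymphocytic leukaemia P388.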

[2] = system: P388; test: Cytotoxicity against mouse P388 at 20 ug/ml by MTT assay; outline: as §1
[3] = system: HL-60; test: Cytotoxicity against human HL60 at 20 ug/ml by MTT assay; outline: as §1
[4] = system: A549; test: Cytotoxicity against human A549 at 20 ug/ml by SRB assay; outline: as §1
[5] = system: Bel-7402; test: Cytotoxicity against human Bel7402 by MTT assay

| SMILES | Activity [1] | Activity [2] | Activity [3] | Activity [4] | Activity [5] |
| --- | --- | --- | --- | --- | --- |
| C=C(CC[C@@H](C)[C@H]1CC[C@H]2[C@@H]3CCC4=CC(=O)C=C[C@]4(C)[C@H]3CC[C@]12C)C(C)C | inactive | inactive | inactive | inactive |  |
| CC(C)[C@H](C)/C=C/[C@@H](C)[C@H]1CC[C@H]2[C@@H]3CCc4cc(O)ccc4[C@H]3CC[C@]12C | inactive | inactive | inactive | inactive |  |
| COC(=O)[C@H](CCCC(C)C)[C@H]1CC[C@H]2[C@@H]3CC[C@H]4CC(=O)C=C[C@]4(C)[C@H]3CC[C@]12C |  |  |  |  | Active |
| CC(C)/C=C/[C@@H](C)[C@H]1CC[C@H]2[C@@H]3CCc4cc(O)ccc4[C@H]3CC[C@]12C | inactive | inactive | inactive | inactive |  |
| CC(C)/C=C/[C@@H](C)[C@H]1CC[C@H]2[C@@H]3CCC4=CC(=O)C=C[C@]4(C)[C@H]3CC[C@]12C | inactive | inactive | inactive | inactive |  |
| CC(C)[C@@H](C)/C=C/[C@@H](C)[C@H]1CC[C@H]2[C@@H]3CCc4cc(O)ccc4[C@H]3CC[C@]12C | inactive | inactive | inactive | inactive |  |
| CC1CC1/C=C/[C@@H](C)[C@H]1CC[C@H]2[C@@H]3CCc4cc(O)ccc4[C@H]3CC[C@]12C (stereo partly specified) | inactive | inactive | inactive | inactive |  |
| CC(C)C/C=C/[C@@H](C)[C@H]1CC[C@H]2[C@@H]3CCc4cc(O)ccc4[C@H]3CC[C@]12C | inactive | inactive | inactive | inactive |  |
| C=C(CC[C@@H](C)[C@H]1CC[C@H]2[C@@H]3CCc4cc(O)ccc4[C@H]3CC[C@]12C)C(C)C | inactive | inactive | inactive | inactive |  |
| CC(C)CCC[C@@H](C)[C@H]1CC[C@H]2[C@@H]3CCc4cc(O)ccc4[C@H]3CC[C@]12C | inactive | inactive | inactive | inactive |  |
| CC(C)C/C=C/[C@@H](C)[C@H]1CC[C@H]2[C@@H]3CCC4=CC(=O)C=C[C@]4(C)[C@H]3CC[C@]12C | inactive | inactive | inactive | inactive |  |
